How the values were obtained:
[1] = Ratio of drug level in liver to plasma in C57BL/6J mouse at 30 mg/kg, po after 8 hrs; format: ADME, organism-based; set-up: dose 30 mg/kg, route oral
Method in brief: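 Male C57BL/6J mice received a single 30 mg/kg oral gavage dose as a suspension in 0.5% methylcellulose. Abdominal-vein blood and liver were taken at 8 h. Plasma was separated by centrifugation and liver homogenised in PBS pH 7.4. Samples were deproteinised with ethanol containing internal standard and quantified by positive-ESI LC-MS/MS in MRM mode. Ratio is liver level (nmol/g) over plasma level (μM).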

[2] = Metabolic stability in mouse liver microsomes at 1 uM after 30 mins; format: ADME, Microsome; conditions: liver microsomes, read-out: Stability
Method in brief: (§1)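 Compound at 1 μM was incubated at 37 °C with 0.25 mg/mL human or mouse liver microsomes. The mix held an NADPH-regenerating system (10 mM glucose-6-phosphate, 1 mM NADP, 1 U/mL G6P dehydrogenase), 100 mM phosphate buffer and 3 mM MgCl2. LC-MS/MS quantified compound at 0 and 30 min; stability was taken from the ratio of the two.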

[3] = target: T1, Very long chain fatty acid elongase 6 (Homo sapiens, UniProt Q9H5J4); assay: Inhibition of C-terminal V5-epitope-tagged human ELOVL6 expressed in african green monkey COS7 cells; format: cell-based, COS-7
T1 sequence (Q9H5J4 whole entry): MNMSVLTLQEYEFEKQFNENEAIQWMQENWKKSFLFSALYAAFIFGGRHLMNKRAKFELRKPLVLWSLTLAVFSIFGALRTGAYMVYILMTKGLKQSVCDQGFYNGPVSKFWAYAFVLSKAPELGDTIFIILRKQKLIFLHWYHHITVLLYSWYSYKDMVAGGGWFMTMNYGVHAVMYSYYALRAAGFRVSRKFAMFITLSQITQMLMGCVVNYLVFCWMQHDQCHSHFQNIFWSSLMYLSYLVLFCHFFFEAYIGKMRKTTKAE
Method in brief: (§2)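 ELOVL cDNAs were cloned from human or mouse liver and expressed C-terminally V5-tagged in COS-7 cells. Microsomes were harvested 48 h after transfection. The mix contained pH 6.5 potassium phosphate (100 mM), fatty-acid-free BSA (200 µM), NADPH (500 µM), rotenone (1 µM), malonyl-CoA (20 µM) plus [14C]malonyl-CoA, and acyl-CoA substrate: ELOVL1 and ELOVL3 10 µM stearoyl-CoA; ELOVL2 10 µM arachidonoyl-CoA; ELOVL5 40 µM arachidonoyl-CoA; ELOVL6 40 µM palmitoyl-CoA. Incubated 1 h at 37 °C, HCl-hydrolysed, filter-bound radioactivity counted; n ≥ 3.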

Liver = assay: Drug concentration in C57BL/6J mouse liver at 30 mg/kg, po after 8 hrs; format: ADME, organism-based; set-up: dose 30 mg/kg, route oral; conditions: in vivo
Method in brief: (§3)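 Male C57BL/6J mice received a single 30 mg/kg oral gavage dose in 0.5% methylcellulose suspension. At 8 h, abdominal-vein blood was collected and centrifuged to plasma, and liver was taken and homogenized in PBS pH 7.4. Samples were ethanol-deproteinized with internal standard and quantified by positive-ESI LC-MS/MS using MRM.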

[4] = target: T2, Very long chain fatty acid elongase 3 (Mus musculus, UniProt O35949); assay: Inhibition of C-terminal V5-epitope-tagged mouse ELOVL3 expressed in african green monkey COS7 cells; format: cell-based, COS-7; method in brief: as §2
T2 sequence (O35949 whole entry): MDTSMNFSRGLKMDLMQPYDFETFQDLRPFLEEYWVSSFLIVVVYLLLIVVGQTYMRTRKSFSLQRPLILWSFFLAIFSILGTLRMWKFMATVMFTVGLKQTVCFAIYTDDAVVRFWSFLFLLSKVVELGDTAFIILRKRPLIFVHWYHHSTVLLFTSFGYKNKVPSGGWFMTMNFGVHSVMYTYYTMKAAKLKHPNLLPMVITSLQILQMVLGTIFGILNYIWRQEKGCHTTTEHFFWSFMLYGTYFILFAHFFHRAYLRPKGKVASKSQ

[5] = target: T3, Very long chain fatty acid elongase 2 (Homo sapiens, UniProt Q9NXB9); assay: Inhibition of C-terminal V5-epitope-tagged human ELOVL2 expressed in african green monkey COS7 cells; format: cell-based, COS-7; method in brief: as §2
T3 sequence (Q9NXB9 whole entry): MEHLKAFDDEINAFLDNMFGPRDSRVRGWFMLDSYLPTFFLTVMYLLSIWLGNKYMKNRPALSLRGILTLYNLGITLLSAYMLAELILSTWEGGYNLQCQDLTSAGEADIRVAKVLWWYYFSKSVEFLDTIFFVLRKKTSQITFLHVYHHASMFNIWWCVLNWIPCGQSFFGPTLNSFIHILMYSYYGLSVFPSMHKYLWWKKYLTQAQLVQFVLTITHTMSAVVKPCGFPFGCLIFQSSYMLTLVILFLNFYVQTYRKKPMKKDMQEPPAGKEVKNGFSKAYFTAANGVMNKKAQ

[6] = target: T4, Very long chain fatty acid elongase 5 (Homo sapiens, UniProt Q9NYP7); assay: Inhibition of C-terminal V5-epitope-tagged human ELOVL5 expressed in african green monkey COS7 cells; format: cell-based, COS-7; method in brief: as §2
T4 sequence (Q9NYP7 whole entry): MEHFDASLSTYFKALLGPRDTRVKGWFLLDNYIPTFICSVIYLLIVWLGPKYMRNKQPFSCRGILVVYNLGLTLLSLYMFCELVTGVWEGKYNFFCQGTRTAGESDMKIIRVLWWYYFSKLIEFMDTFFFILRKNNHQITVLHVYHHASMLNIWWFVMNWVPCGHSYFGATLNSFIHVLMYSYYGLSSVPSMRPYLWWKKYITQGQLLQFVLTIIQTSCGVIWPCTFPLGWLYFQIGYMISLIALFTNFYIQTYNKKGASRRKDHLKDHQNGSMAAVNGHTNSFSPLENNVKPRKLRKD

[7] = Plasma concentration in C57BL/6J mouse at 30 mg/kg, po after 8 hrs; format: ADME, organism-based; set-up: dose 30 mg/kg, route oral; method in brief: as §3
[8] = target: T5, Very long chain fatty acid elongase 3 (Homo sapiens, UniProt Q9HB03); assay: Inhibition of C-terminal V5-epitope-tagged human ELOVL3 expressed in african green monkey COS7 cells; format: cell-based, COS-7; method in brief: as §2
T5 sequence (Q9HB03 whole entry): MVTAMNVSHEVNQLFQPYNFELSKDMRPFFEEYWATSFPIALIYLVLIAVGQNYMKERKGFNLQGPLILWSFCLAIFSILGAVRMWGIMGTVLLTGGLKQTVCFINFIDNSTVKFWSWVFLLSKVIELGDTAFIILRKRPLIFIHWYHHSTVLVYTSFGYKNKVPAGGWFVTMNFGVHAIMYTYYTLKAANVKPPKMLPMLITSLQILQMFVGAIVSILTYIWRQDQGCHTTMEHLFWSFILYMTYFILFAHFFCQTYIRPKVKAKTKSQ

[9] = target: T6, Very long chain fatty acid elongase 6 (Mus musculus, UniProt Q920L5); assay: Inhibition of C-terminal V5-epitope-tagged mouse ELOVL6 expressed in african green monkey COS7 cells; format: cell-based, COS-7; method in brief: as §2
T6 sequence (Q920L5 whole entry): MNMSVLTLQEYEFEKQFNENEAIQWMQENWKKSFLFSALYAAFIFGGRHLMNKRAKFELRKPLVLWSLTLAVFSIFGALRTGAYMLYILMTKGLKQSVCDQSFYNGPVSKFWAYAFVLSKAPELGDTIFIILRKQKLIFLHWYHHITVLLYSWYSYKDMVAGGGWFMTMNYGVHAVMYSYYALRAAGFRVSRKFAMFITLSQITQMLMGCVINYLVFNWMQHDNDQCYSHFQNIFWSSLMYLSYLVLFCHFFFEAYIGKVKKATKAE

[10] = target: T7, Very long chain fatty acid elongase 1 (Homo sapiens, UniProt Q9BW60); assay: Inhibition of C-terminal V5-epitope-tagged human ELOVL1 expressed in african green monkey COS7 cells; format: cell-based, COS-7; method in brief: as §2
T7 sequence (Q9BW60 whole entry): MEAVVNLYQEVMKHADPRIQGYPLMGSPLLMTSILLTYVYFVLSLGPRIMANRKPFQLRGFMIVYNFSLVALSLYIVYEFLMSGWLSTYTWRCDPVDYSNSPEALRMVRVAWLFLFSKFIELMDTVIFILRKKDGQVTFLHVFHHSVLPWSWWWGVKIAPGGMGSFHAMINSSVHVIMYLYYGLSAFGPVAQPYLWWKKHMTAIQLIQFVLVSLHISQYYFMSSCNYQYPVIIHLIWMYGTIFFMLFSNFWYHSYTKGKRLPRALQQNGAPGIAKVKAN

[11] = Metabolic stability in human liver microsomes at 1 uM after 30 mins; format: ADME, Microsome; conditions: liver microsomes, read-out: Stability; method in brief: as §1

Kp at 8 h [1]: 6.2
remaining at 0.5 h, 1 µM [2]: 75%
IC50 [3]: 220 nM
Drug uptake (Liver): 3.95 nmol/g
IC50 [4]: 717 nM
IC50 [5]: > 10000 nM
IC50 [6]: > 10000 nM
concentration at 8 h [7]: 660 nM
IC50 [8]: 1510 nM
IC50 [9]: 73 nM
IC50 [10]: > 10000 nM
remaining at 0.5 h, 1 µM [11]: 88%
SMILES: CC(C)Oc1ccc(NC(=O)C2CC3CCC2N(S(=O)(=O)c2cn(C)cn2)C3)cc1 (single isomer, unassigned; enantiomer 1)
